Measured values as given in ChEMBL document CHEMBL1148647, “Structure-activity relationship studies on a series of novel, substituted 1-benzyl-5-phenyltetrazole P2X7 antagonists” (J Med Chem, 2006).
Activity calls are given as the source filed them.

Columns and labels:
P2X purinoceptor 7 [1] = target: T1, P2X purinoceptor 7 (Rattus norvegicus, UniProt Q64663); test: Antagonist activity at rat P2X7 receptor expressed in human 1321N1 cells assessed as inhibition of calcium flux by FLIPR; format: functional, cell-based
T1 sequence (Q64663 whole entry): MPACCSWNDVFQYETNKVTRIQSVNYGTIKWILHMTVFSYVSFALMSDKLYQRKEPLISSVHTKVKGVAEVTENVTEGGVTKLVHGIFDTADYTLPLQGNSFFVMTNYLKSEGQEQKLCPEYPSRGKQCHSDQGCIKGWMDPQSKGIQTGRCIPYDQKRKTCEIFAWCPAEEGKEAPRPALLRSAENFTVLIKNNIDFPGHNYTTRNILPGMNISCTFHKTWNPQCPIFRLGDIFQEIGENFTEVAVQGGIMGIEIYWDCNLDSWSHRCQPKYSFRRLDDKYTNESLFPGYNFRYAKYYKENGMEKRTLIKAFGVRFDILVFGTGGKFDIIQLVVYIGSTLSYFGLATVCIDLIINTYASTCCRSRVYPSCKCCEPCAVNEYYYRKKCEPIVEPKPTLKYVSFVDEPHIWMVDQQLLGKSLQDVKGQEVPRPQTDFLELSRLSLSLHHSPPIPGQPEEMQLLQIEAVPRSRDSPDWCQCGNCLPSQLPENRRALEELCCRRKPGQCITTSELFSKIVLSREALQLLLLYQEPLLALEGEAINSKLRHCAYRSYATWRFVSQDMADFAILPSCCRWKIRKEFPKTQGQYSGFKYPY
Outline: (§1)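 Recombinant P2X7 (human or rat) stably transfected into human 1321N1 astrocytoma cells lacking endogenous P2X receptor function. Fluo-4 calcium dye, FLIPR read-out. 5-min antagonist pretreatment, then BzATP agonist. IC50 determined.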

P2X purinoceptor 7 [2] = target: T2, P2X purinoceptor 7 (Homo sapiens, UniProt Q99572); test: Antagonist activity at human P2X7 receptor expressed in human 1321N1 cells assessed as inhibition of calcium flux by FLIPR; format: functional, cell-based; outline: as §1
T2 sequence (Q99572 whole entry): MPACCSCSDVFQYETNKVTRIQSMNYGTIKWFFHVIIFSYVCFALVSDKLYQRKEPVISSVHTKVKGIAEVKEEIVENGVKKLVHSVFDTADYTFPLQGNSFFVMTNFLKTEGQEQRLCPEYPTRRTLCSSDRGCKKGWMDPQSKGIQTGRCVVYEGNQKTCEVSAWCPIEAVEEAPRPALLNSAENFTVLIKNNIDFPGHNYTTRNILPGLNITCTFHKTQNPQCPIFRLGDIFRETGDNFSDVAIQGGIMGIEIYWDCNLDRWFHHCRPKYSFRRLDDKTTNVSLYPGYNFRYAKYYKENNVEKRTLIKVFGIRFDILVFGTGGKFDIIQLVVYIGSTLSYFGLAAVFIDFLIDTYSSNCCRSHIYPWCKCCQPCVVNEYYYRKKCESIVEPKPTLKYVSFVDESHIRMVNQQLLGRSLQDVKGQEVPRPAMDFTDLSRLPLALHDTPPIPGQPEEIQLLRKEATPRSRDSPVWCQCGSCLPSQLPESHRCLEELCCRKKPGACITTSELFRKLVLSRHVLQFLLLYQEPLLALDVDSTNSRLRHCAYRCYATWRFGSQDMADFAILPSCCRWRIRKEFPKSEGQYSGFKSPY

THP-1 [3] = test: Ability to block pore formation in human THP1 cells assessed as inhibition of YO-PRO-1 diiodide dye uptake; format: functional, cell-based
Outline: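 Differentiated human THP-1 cells stimulated with agonist BzATP for 1 h in presence of test compound. Pore formation read as inhibition of cellular uptake of the impermeable dye YO-PRO-1 diiodide.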

THP-1 [4] = test: Inhibition of ILbeta production in human THP1 cells; format: functional, cell-based
Outline: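 Human THP-1 cells differentiated with LPS and IFNγ, then stimulated with BzATP for 30 min in presence of test compound. Released IL-1β quantified by EIA.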

Rattus norvegicus [5] = test: Impairment of motor function in rat by rotarod assay up to 300 umol/kg, ip; format: functional, organism-based
Outline: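 Accelerating rotarod, ip dosing up to 300 µmol/kg. Time for the animal to fall from the rod recorded.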

Rattus norvegicus [6] = test: Reversal of mechanical allodynia in L5/L6 spinal nerve tight ligation model of neuropathic pain in ip dosed rat; format: functional
Outline: (§2)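 Spinal nerve ligation (L5/L6, Chung) done 7-14 days before testing. Antagonist given ip at 10-300 µmol/kg. Von Frey hair applied 30 min after dosing. Paw withdrawal threshold on injured (left) side compared with contralateral paw. ED50 and maximal response relative to contralateral side derived.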

[7] = Oral bioavailability in rat at 10 umol/kg, ip; format: ADME, organism-based; settings: in vivo, intraperitoneal, read-out: Activity
[8] = Half life in rat at 10 umol/kg; format: ADME, organism-based; settings: in vivo
Rattus norvegicus [9] = test: Reversal of mechanical allodynia in L5/L6 spinal nerve tight ligation model of neuropathic pain in ip dosed rat relative to control; format: functional; outline: as §2

| SMILES | IC50 (P2X purinoceptor 7 [1]) | IC50 (P2X purinoceptor 7 [2]) | IC50 (THP-1 [3]) | also measured |
| --- | --- | --- | --- | --- |
| Cc1ccccc1Cn1nnnc1-c1cccc(Cl)c1Cl | 0.0631 µM | 0.0158 µM | 0.126 µM | IC50 (THP-1 [4]): 0.158 µM |
| c1ccc(-c2nnnn2Cc2cccnc2)cc1 | – | 25.1 µM | > 10 µM | – |
| Clc1cccc(-c2nnnn2Cc2ccccc2)c1Cl | 0.0794 µM | 0.0398 µM | 0.501 µM | – |
| Fc1ccc(-c2nnnn2Cc2cccnc2)c(Cl)c1Cl | – | 0.0126 µM | 0.398 µM | – |
| c1ccc(Cn2nnnc2-c2ccncc2)cc1 | – | 31.6 µM | – | – |
| Clc1ccccc1-c1nnnn1Cc1cccnc1 | – | 15.8 µM | – | – |
| O=C(NCC12CC3CC(CC(C3)C1)C2)c1cccc(Cl)c1Cl | – | 0.0631 µM | – | – |
| Clc1cccc(-c2nnnn2Cc2ccncc2)c1Cl | 3.16 µM | 0.794 µM | 2 µM | IC50 (THP-1 [4]): 20 µM |
| COc1cccc(-c2nnnn2Cc2ccccc2Cl)c1OC | – | 3.98 µM | > 10 µM | – |
| Cc1nc(C)c(Cn2nnnc2-c2cccc(Cl)c2Cl)s1 | 1.26 µM | 0.0501 µM | 0.251 µM | – |
| Clc1cccc(-c2nnnn2Cc2ccccn2)c1Cl | – | 0.501 µM | 2 µM | – |
| Cc1ncccc1Cn1nnnc1-c1cccc(Cl)c1Cl | 0.2 µM | 0.0316 µM | 0.2 µM | IC50 (THP-1 [4]): 0.158 µM |
| Cc1noc(C)c1Cn1nnnc1-c1cccc(Cl)c1Cl | – | 0.158 µM | 0.794 µM | – |
| Clc1c(-c2nnnn2Cc2ccccc2)ccc(N2CCCC2)c1Cl | – | > 10 µM | – | – |
| Fc1c(-c2nnnn2Cc2cccnc2)cccc1C(F)(F)F | 0.0794 µM | 0.0631 µM | 0.501 µM | IC50 (THP-1 [4]): 0.501 µM |
| Clc1cccc(-n2nnnc2Cc2cccnc2)c1Cl | – | 0.1 µM | 0.398 µM | – |
| Fc1ccc(-n2nnnc2Cc2cccnc2)c(Cl)c1Cl | 0.1 µM | 0.0251 µM | – | IC50 (THP-1 [4]): 0.0398 µM |
| Clc1cccc(-c2nnnn2Cc2cccnc2)c1Cl | 0.316 µM | – | 0.2 µM | Activity (Rattus norvegicus [5]): inactive; ED50 (Rattus norvegicus [6]): 76 µmol/kg; bioavailability [7]: 19%; half-life [8]: 1 h; Activity (Rattus norvegicus [9]): 78%; IC50 (THP-1 [4]): 0.398 µM |
| Clc1ccc(-c2nnnn2Cc2cccnc2)c(Cl)c1Cl | – | 0.2 µM | 1.35 µM | – |
| Clc1cccc(-c2nnnn2Cc2cccnc2)c1 | – | 7.94 µM | > 10 µM | – |
| Clc1cccc(-c2nnnn2CCc2cccnc2)c1Cl | – | 12.6 µM | > 10 µM | – |
| c1ccc(Cn2nnnc2-c2cccc3ncccc23)cc1 | – | 15.8 µM | > 10 µM | – |
| Fc1ccc(-n2nnnc2Cc2cccnc2)c(Cl)c1C(F)(F)F | – | 0.02 µM | 0.158 µM | – |
| Cc1ccccc1Cn1nnnc1-c1cccc(C)c1C | – | 0.251 µM | 1.26 µM | – |
| Fc1cccc(-c2nnnn2Cc2cccnc2)c1C(F)(F)F | – | 0.631 µM | – | – |
| FC(F)(F)c1cccc(-c2nnnn2Cc2cccnc2)c1Cl | 0.0631 µM | 0.0126 µM | 0.158 µM | IC50 (THP-1 [4]): 0.0794 µM |
| c1ccc(Cn2nnnc2-c2cccc3cccnc23)cc1 | – | 25.1 µM | – | – |
| Clc1ccc(-c2nnnn2Cc2cccnc2)cc1Cl | – | 3.98 µM | 7.94 µM | – |
| FC(F)(F)c1cccc(-n2nnnc2Cc2cccnc2)c1Cl | 0.0501 µM | 0.0126 µM | 0.0501 µM | IC50 (THP-1 [4]): 0.0251 µM |
| Clc1ccc(Cl)c(-c2nnnn2Cc2cccnc2)c1 | – | 15.8 µM | > 10 µM | – |
